# ChEMBL document CHEMBL3352717, “Identification of the first inhibitor of the GBP1:PIM1 interaction. Implications for the development of a new class of anticancer agents against paclitaxel resistant cancer cells” (J Med Chem, 2014)
# The source made the active and inactive calls. The rule behind the calls is not given here.
# Biological target: T1, Interferon-induced guanylate-binding protein 1/Serine/threonine-protein kinase pim-1 (Homo sapiens) (UniProt P11309+P32455)
# Assay: Inhibition of GBP1-PIM1 interaction in human SKOV3 cells at 100 nM after 3 hrs by co-immunoprecepitation method
# Type: cell-based
# Conditions: SK-OV-3
# In short: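 SKOV3 cells treated 3 h with compound; cells scraped, lysed, PIM1 immunoprecipitated (anti-IgG negative control); co-precipitated GBP1 detected by Western blot with anti-GBP1 (67 kD band, antibodies 1:200 in 5% milk–TBST). Bands quantified by densitometry; DMSO vehicle control.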
# T1 sequence (P11309 whole entry, looked up): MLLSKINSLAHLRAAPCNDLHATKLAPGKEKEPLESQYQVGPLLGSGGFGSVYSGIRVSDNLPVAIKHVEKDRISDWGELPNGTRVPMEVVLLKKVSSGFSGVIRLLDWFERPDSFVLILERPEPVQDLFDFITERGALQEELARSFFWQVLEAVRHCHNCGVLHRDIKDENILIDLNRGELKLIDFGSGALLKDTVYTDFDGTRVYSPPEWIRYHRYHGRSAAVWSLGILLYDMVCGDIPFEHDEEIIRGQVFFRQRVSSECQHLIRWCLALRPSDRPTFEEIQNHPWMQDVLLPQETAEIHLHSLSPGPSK
# T1 sequence (P32455 whole entry, looked up): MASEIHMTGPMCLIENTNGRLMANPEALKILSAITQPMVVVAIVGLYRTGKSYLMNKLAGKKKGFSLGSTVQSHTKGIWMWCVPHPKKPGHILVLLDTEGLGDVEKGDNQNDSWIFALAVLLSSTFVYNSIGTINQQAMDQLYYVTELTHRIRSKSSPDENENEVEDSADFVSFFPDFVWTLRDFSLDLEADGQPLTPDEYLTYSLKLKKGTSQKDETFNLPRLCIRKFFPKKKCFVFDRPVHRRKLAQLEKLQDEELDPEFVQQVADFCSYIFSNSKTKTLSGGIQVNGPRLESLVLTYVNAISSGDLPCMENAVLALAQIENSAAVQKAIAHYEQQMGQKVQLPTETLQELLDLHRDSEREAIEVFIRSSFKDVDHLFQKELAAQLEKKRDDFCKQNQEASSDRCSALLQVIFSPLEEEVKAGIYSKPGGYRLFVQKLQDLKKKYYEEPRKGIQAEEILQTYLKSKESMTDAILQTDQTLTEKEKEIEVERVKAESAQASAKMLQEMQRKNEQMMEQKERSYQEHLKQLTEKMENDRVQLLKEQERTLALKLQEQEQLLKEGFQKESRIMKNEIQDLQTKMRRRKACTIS
row,Compound,inhibition
1,COc1ccc2c(c1)N(CCO)C1=C(C(=O)OC1)C2c1ccccc1 (configuration not stated),Active
2,COc1ccc2c(c1)N(CCO)C1=C(C(=O)OC1)C2c1cc(OC)c(OC)c(OC)c1 (configuration not stated),inactive

# Biological target: T1, Interferon-induced guanylate-binding protein 1/Serine/threonine-protein kinase pim-1 (Homo sapiens)
# Assay: Inhibition of GBP1 (unknown origin)-PIM1 (unknown origin) interaction at 100 nM by SPR analysis
# Type: protein assay
# Conditions: not given
# In short: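 Recombinant PIM1 amine-coupled (50 μg/mL in acetate pH 5.5, ~2000 RU) on an EDC/S-NHS-activated GLM chip; blank acetate-treated channel as reference. Compound co-injected with GBP1 280 nM in TBST, 30 μL/min for 120 s, 15 min dissociation. Carbonic anhydrase 280 nM was the negative control. % inhibition = RU with compound over RU with GBP1 alone; runs done at least three times.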
row,Compound,inhibition
1,O=C1OCC2=C1C(c1cccc(Cl)c1)c1cc3c(cc1N2CCO)OCCO3 (configuration not stated),inactive
2,COc1ccc(C2C3=C(COC3=O)N(CCO)c3cc(OC)c(OC)cc32)cc1OC (configuration not stated),10%
3,COc1ccc(C2C3=C(COC3=O)N(CCO)c3cc(OC)ccc32)cc1 (configuration not stated),10%
4,O=C1OCC2=C1C(c1ccc(Cl)c(Cl)c1)c1cc3c(cc1N2CCO)CCC3 (configuration not stated),inactive
5,COc1ccc(C2C3=C(COC3=O)N(CCO)c3cc4c(cc32)OCO4)cc1 (configuration not stated),inactive
6,O=C1OCC2=C1C(c1cccc(Cl)c1)c1cc3c(cc1N2CCO)OCO3 (configuration not stated),inactive
7,COc1cccc(C2C3=C(COC3=O)N(CCO)c3cc(OC)c(OC)cc32)c1 (configuration not stated),10%
8,CCc1ccc2c(c1)N(CCO)C1=C(C(=O)OC1)C2c1ccccc1 (configuration not stated),inactive
9,O=C1OCC2=C1C(c1ccccc1)c1cc3c(cc1N2CCO)OCO3 (configuration not stated),inactive
10,COc1cccc(C2C3=C(COC3=O)N(CCO)c3cc4c(cc32)OCO4)c1 (configuration not stated),inactive
11,CCc1ccc2c(c1)N(CCO)C1=C(C(=O)OC1)C2c1cccc(Cl)c1 (configuration not stated),10%
12,CCc1ccc2c(c1)N(CCO)C1=C(C(=O)OC1)C2c1cc(OC)c(OC)c(OC)c1 (configuration not stated),inactive
13,COc1ccc(C2C3=C(COC3=O)N(CCO)c3cc4c(cc32)CCC4)cc1OC (configuration not stated),inactive
14,COc1cccc(C2C3=C(COC3=O)N(CCO)c3cc4c(cc32)CCC4)c1 (configuration not stated),inactive
15,COc1cc(C2C3=C(COC3=O)N(CCO)c3cc4c(cc32)CCC4)cc(OC)c1OC (configuration not stated),inactive
16,COc1cc2c(cc1OC)N(CCO)C1=C(C(=O)OC1)C2c1ccccc1 (configuration not stated),inactive
17,COc1cc2c(cc1OC)N(CCO)C1=C(C(=O)OC1)C2c1cc(OC)c(OC)c(OC)c1 (configuration not stated),10%
18,COc1ccc(C2C3=C(COC3=O)N(CCO)c3cc(OC)c(OC)cc32)cc1 (configuration not stated),inactive
19,COc1ccc2c(c1)N(CCO)C1=C(C(=O)OC1)C2c1cccc(Br)c1 (configuration not stated),10%
20,COc1ccc2c(c1)N(CCO)C1=C(C(=O)OC1)C2c1ccccc1 (configuration not stated),65%
21,COc1cc(C2C3=C(COC3=O)N(CCO)c3cc4c(cc32)OCO4)cc(OC)c1O (configuration not stated),inactive
22,COc1cccc(C2C3=C(COC3=O)N(CCO)c3cc(OC)ccc32)c1 (configuration not stated),10%

row,Compound,inhibition
1,O=C1OCC2=C1C(c1ccc(Cl)c(Cl)c1)c1cc3c(cc1N2CCO)OCCO3 (configuration not stated),inactive
2,COc1ccc(C2C3=C(COC3=O)N(CCO)c3cc4c(cc32)OCCO4)cc1 (configuration not stated),inactive
3,COc1cc(C2C3=C(COC3=O)N(CCO)c3cc4c(cc32)OCO4)cc(OC)c1OC (configuration not stated),inactive
4,COc1cccc(C2C3=C(COC3=O)N(CCO)c3cc4c(cc32)OCCO4)c1 (configuration not stated),inactive
5,CCc1ccc2c(c1)N(CCO)C1=C(C(=O)OC1)C2c1ccc(Cl)c(Cl)c1 (configuration not stated),inactive
6,O=C1OCC2=C1C(c1cccc(Cl)c1)c1cc3c(cc1N2CCO)CCC3 (configuration not stated),inactive
7,COc1ccc2c(c1)N(CCO)C1=C(C(=O)OC1)C2c1ccc(OC)c(OC)c1 (configuration not stated),inactive
8,COc1ccc(C2C3=C(COC3=O)N(CCO)c3cc4c(cc32)OCCO4)cc1OC (configuration not stated),inactive
9,COc1ccc2c(c1)N(CCO)C1=C(C(=O)OC1)C2c1cc(OC)c(OC)c(OC)c1 (configuration not stated),10%
10,COc1ccc(C2C3=C(COC3=O)N(CCO)c3cc4c(cc32)CCC4)cc1 (configuration not stated),inactive
11,COc1cc(C2C3=C(COC3=O)N(CCO)c3cc4c(cc32)CCC4)cc(OC)c1O (configuration not stated),inactive
12,COc1cc(C2C3=C(COC3=O)N(CCO)c3cc4c(cc32)OCCO4)cc(OC)c1OC (configuration not stated),inactive
13,COc1cc2c(cc1OC)N(CCO)C1=C(C(=O)OC1)C2c1cccc(Cl)c1 (configuration not stated),10%
14,O=C1OCC2=C1C(c1cccc(Br)c1)c1cc3c(cc1N2CCO)CCC3 (configuration not stated),inactive
15,CCc1ccc2c(c1)N(CCO)C1=C(C(=O)OC1)C2c1cccc(Br)c1 (configuration not stated),inactive
16,COc1cc(C2C3=C(COC3=O)N(CCO)c3cc4c(cc32)OCCO4)cc(OC)c1O (configuration not stated),inactive
17,COc1cc2c(cc1OC)N(CCO)C1=C(C(=O)OC1)C2c1cccc(Br)c1 (configuration not stated),10%
18,COc1cc2c(cc1OC)N(CCO)C1=C(C(=O)OC1)C2c1ccc(Cl)c(Cl)c1 (configuration not stated),inactive
19,COc1ccc(C2C3=C(COC3=O)N(CCO)c3cc4c(cc32)OCO4)cc1OC (configuration not stated),inactive
20,O=C1OCC2=C1C(c1cccc(Br)c1)c1cc3c(cc1N2CCO)OCCO3 (configuration not stated),inactive
21,O=C1OCC2=C1C(c1ccccc1)c1cc3c(cc1N2CCO)OCCO3 (configuration not stated),inactive
22,O=C1OCC2=C1C(c1ccccc1)c1cc3c(cc1N2CCO)CCC3 (configuration not stated),inactive

# Biological target: T1, Interferon-induced guanylate-binding protein 1/Serine/threonine-protein kinase pim-1 (Homo sapiens)
# Assay: Inhibition of GBP1 (unknown origin)-PIM1 (unknown origin) interaction by SPR analysis
# Type: protein assay
# Conditions: not given
# In short: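 Recombinant PIM1 (50 μg/mL in acetate buffer pH 5.5) amine-coupled to GLM chip via EDC/S-NHS (~2000 RU); compound (0.1, 1, 10, 100 nM) co-injected with GBP1 280 nM in TBST, 30 μL/min, 120 s, 15 min dissociation; DMSO 0.2% v/v. CA 280 nM negative control. % inhibition = RU with compound over GBP1-alone maximum; runs at least three times.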
row,Compound,inhibition
1,COc1ccc2c(c1)N(CCO)C1=C(C(=O)OC1)C2c1ccccc1 (configuration not stated),Dose-dependent effect
